Results as given in ChEMBL document CHEMBL1123566, “Synthesis and cardiac electrophysiological activity of 2- and 3-[(substituted phenyl)alkyl]quinuclidines. Structure-activity relationships” (1987).
Where “and” joins values, the source holds several entries; their conditions need not be identical. Identical values can stand only once.

Legend:
Canis familiaris [1] = species: Canis familiaris; test: In vitro electrophysiological evaluation in canine cardiac ventricular muscle reported as maximum % change for conduction time(CT) at 0.1-100 uM concentration range; concentration at which it occurred is 100 uM.; format: functional, Canis lupus familiaris, Muscle tissue
Canis familiaris [2] = species: Canis familiaris; test: In vitro electrophysiological evaluation in canine cardiac Purkinje fibres reported as % change for action potential duration at 10 uM at 1-100 uM concentration range; format: functional, Canis lupus familiaris, Purkinje fiber
Procedure, shortened: (§1)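 Canine cardiac Purkinje fibres, intracellular microelectrode recording, paced at a basic cycle length of 1 s. APD95 and Vmax read simultaneously. Compound: 10 mM stock in deionized water, diluted into Tyrode's solution, tested over the stated concentration range. Each fibre used once as its own control. Result is % change from control, given at 10 µM or as the maximum with its concentration. M = <10% decrease or an increase in Vmax.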

Canis familiaris [3] = species: Canis familiaris; test: (§2) In vitro electrophysiological activity in canine cardiac occurred is 100 uM; format: functional, Canis lupus familiaris, Heart
Canis familiaris [4] = species: Canis familiaris; test: In vitro electrophysiological evaluation in canine cardiac Purkinje fibres reported as maximum percent change Vmax concentration range of 0.1-100 uM; Minimal (<10% decrease or increase in V max).; format: functional; conditions: Canis lupus familiaris; Purkinje fiber; procedure, shortened: as §1
Canis familiaris [5] = species: Canis familiaris; test: as §2; format: functional, Canis lupus familiaris, Heart; remark: listed apart in the source
Canis familiaris [6] = species: Canis familiaris; test: In vitro electrophysiological evaluation in canine cardiac Purkinje fibres reported as % change for action potential duration at a concentration of 10 uM; format: functional, Canis lupus familiaris, Purkinje fiber; procedure, shortened: as §1
Canis familiaris [7] = species: Canis familiaris; test: In vitro electrophysiological evaluation in canine cardiac occurred is 100 uM; format: functional; conditions: Canis lupus familiaris; Heart
Canis familiaris [8] = species: Canis familiaris; test: In vitro electrophysiological evaluation in canine cardiac Purkinje fibres reported as percent change Vmax at 10 uM at concentration range of 0.1-100 uM; Minimal (<10% decrease or increase in V max).; format: functional, organism-based; conditions: Canis lupus familiaris, Purkinje fiber; procedure, shortened: as §1
Canis familiaris [9] = species: Canis familiaris; test: In vitro electrophysiological evaluation in canine cardiac ventricular muscle reported as maximum % change for functional refractory period (FRP) at 0.1-100 uM concentration range; concentration at which it occurred is 10 uM.; parameters: species or system Canis lupus familiaris, Muscle tissue
Procedure, shortened: (§3)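 Canine right ventricle and papillary muscle strips in oxygenated Tyrode's solution, fitted with stimulating and recording electrodes. The extra-stimulus conduction-interval method was adapted for in vitro use. FRP and CT were read from a conduction-interval curve before and after various compound concentrations, and expressed as percent change from control. Compounds were taken from 10 mM deionized-water stock into Tyrode's. Each strip was used once as its own control.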

Canis familiaris [10] = species: Canis familiaris; test: In vitro electrophysiological evaluation in canine cardiac ventricular muscle reported as % change for the functional refractory period (FRP) at 10 uM at concentration range of 0.1-100 uM; parameters: species or system Canis lupus familiaris, Muscle tissue; procedure, shortened: as §3
Canis familiaris [11] = species: Canis familiaris; test: In vitro electrophysiological evaluation in canine cardiac Purkinje fibres reported as percent change Vmax at 10 uM at concentration range of 1-100 uM; format: functional; conditions: Canis lupus familiaris, Purkinje fiber; procedure, shortened: as §1
Canis familiaris [12] = species: Canis familiaris; test: In vitro electrophysiological evaluation in canine cardiac Purkinje fibres reported as percent change Vmax concentration range of 0.1-100 uM; format: functional; conditions: Canis lupus familiaris; Purkinje fiber; procedure, shortened: as §1
Canis familiaris [13] = species: Canis familiaris; test: In vitro electrophysiological activity in canine cardiac Purkinje fibres given as maximum % change for action potential duration at 100 uM concentration; format: functional, Canis lupus familiaris, Purkinje fiber
Procedure, shortened: (§4)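 Canine cardiac Purkinje fibres, intracellular recording at 1 s basic cycle length, over cumulative concentration ranges. Compound 10 mM stock in deionized water diluted into Tyrode's. Each fibre used once as its own control. Value is the maximum % change from control in APD at 95% repolarization, with the concentration where it occurred; both values given if a biphasic response (>20% reversal) occurred.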

Canis familiaris [14] = species: Canis familiaris; test: In vitro electrophysiological activity in canine cardiac Purkinje fibres given as maximum % change for action potential duration at 1 uM concentration; format: functional, Canis lupus familiaris, Purkinje fiber; procedure, shortened: as §4
Canis familiaris [15] = species: Canis familiaris; test: In vitro electrophysiological evaluation in canine cardiac Purkinje fibres reported as maximum percent change Vmax concentration range of 1-100 uM; format: functional; conditions: Canis lupus familiaris; Purkinje fiber
Procedure, shortened: (§5)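 Canine cardiac Purkinje fibers, intracellular recording, paced at a basic cycle length of 1 s. APD95 and Vmax are recorded together across cumulative concentrations. Compound is a 10 mM aqueous stock diluted into Tyrode's solution. Each fiber is used once as its own control. Readouts are percent change from control at 10 μM, and the maximum change with the concentration where it occurred.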

Canis familiaris [16] = species: Canis familiaris; test: In vitro electrophysiological evaluation in canine cardiac Purkinje fibres reported as % change for action potential duration at 0.1-100 uM concentration range; format: functional, Canis lupus familiaris, Purkinje fiber; procedure, shortened: as §1
Canis familiaris [17] = species: Canis familiaris; test: In vitro electrophysiological evaluation in canine cardiac Purkinje fibres reported as % change for action potential duration at 1-100 uM concentration range; format: functional, Canis lupus familiaris, Purkinje fiber; procedure, shortened: as §5
Canis familiaris [18] = species: Canis familiaris; test: In vitro electrophysiological evaluation in canine cardiac Purkinje fibres reported as percent change Vmax concentration range of 1-100 uM; format: functional; conditions: Canis lupus familiaris; Purkinje fiber; procedure, shortened: as §5
Canis familiaris [19] = species: Canis familiaris; test: In vitro electrophysiological activity in canine cardiac Purkinje fibres given as maximum % change for action potential duration at 0.1-100 uM concentration; format: functional, Canis lupus familiaris, Purkinje fiber; procedure, shortened: as §4

Compound	CT (Canis familiaris [1]) [%]	APD95 (Canis familiaris [2]) [%]	APD95 (Canis familiaris [3]) [%]	Vmax (Canis familiaris [4]) [%]	APD95 (Canis familiaris [5]) [%]	APD95 (Canis familiaris [6]) [%]	Vmax (Canis familiaris [7]) [%]	Vmax (Canis familiaris [8]) [%]	FRP (Canis familiaris [9]) [%]	FRP (Canis familiaris [10]) [%]	Vmax (Canis familiaris [11]) [%]	Vmax (Canis familiaris [12]) [%]	APD95 (Canis familiaris [13]) [%]	APD95 (Canis familiaris [14]) [%]	Vmax (Canis familiaris [15]) [%]	APD95 (Canis familiaris [16])	APD95 (Canis familiaris [17]) [%]	Vmax (Canis familiaris [18]) [%]	APD95 (Canis familiaris [19])
Cl.O=C(CCC1C(=O)C2CCN1CC2)c1ccccc1 (centres undefined)	17	-1	-16	< 10	-14	-3	-52	< 10	12	12	-36	–	–	–	–	–	–	–	–
CCN(CC)CCCCc1ccc(Cl)cc1	–	–	–	–	–	–	–	–	–	–	–	< 10	-15	25	-57	38% and 27%	21	< 10	38% and 27%
